# In ChEMBL document CHEMBL4190389, “Synthesis and activity of di- or trisubstituted N-(phenoxyalkyl)- or N-{2-[2-(phenoxy)ethoxy]ethyl}piperazine derivatives on the central nervous system” (Bioorg Med Chem Lett, 2018):
# Active and inactive are the calls of the source. The rule behind the calls is not given here.
# Key:
# [1] = biological target: T1, 5-hydroxytryptamine receptor 2A (Homo sapiens, UniProt P28223); test: Agonist activity at human 5-HT2A receptor expressed in CHO-K1 cells co-expressing Galpha16 assessed as increase in calcium mobilization measured for 30 secs by aequorin-derived luminescence assay; type: functional, cell-based
# T1 sequence (P28223 whole entry): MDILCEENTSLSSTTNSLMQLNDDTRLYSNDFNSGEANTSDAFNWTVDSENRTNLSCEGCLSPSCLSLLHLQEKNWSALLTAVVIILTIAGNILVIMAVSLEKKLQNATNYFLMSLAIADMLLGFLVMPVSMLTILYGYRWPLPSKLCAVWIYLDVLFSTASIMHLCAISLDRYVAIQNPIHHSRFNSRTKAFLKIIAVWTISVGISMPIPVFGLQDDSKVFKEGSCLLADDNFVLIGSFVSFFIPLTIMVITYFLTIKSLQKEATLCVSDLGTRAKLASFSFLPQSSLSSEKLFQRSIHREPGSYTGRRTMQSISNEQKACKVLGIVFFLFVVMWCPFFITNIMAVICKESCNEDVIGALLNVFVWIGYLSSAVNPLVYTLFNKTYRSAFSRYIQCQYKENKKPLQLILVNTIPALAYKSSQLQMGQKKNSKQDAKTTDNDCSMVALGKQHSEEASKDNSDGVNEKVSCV
# [2] = biological target: T2, 5-hydroxytryptamine receptor 1A (Homo sapiens, UniProt P08908); test: Displacement of [3H]8-OH-DPAT from recombinant human 5-HT1A receptor expressed in HEK293 cell membranes after 60 mins by liquid scintillation counting method
# T2 sequence (P08908 whole entry): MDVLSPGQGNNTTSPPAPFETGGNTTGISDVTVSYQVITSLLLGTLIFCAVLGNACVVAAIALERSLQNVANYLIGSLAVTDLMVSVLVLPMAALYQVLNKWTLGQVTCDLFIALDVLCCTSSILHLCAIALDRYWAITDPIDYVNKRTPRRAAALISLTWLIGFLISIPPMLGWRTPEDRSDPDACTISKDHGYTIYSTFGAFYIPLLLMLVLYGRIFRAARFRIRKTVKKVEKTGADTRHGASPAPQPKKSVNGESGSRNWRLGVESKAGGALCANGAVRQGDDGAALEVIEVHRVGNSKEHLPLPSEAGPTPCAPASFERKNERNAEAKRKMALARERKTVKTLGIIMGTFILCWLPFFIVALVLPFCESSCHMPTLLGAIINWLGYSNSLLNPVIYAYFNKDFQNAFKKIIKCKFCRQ
# [3] = biological target: T1, 5-hydroxytryptamine receptor 2A; test: biochemical; type: cell-based, HEK293
# [4] = biological target: 5-hydroxytryptamine receptor 6 (Homo sapiens, UniProt P50406); test: Displacement of [3H]LSD from recombinant human 5-HT6 receptor expressed in CHO cells cell membranes after 60 mins by liquid scintillation counting method
# Sequence of 5-hydroxytryptamine receptor 6 (P50406 whole entry): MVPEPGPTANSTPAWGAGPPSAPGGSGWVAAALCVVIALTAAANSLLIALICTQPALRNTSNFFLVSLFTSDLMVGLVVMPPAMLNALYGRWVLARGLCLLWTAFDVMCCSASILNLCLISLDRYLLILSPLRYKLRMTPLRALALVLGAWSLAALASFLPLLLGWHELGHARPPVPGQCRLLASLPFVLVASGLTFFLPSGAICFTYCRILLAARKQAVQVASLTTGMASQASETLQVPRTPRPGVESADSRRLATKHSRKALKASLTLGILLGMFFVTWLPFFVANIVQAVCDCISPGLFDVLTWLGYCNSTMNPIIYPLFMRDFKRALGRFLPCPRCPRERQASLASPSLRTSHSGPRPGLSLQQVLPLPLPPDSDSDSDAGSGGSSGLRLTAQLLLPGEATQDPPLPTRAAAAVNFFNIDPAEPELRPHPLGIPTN
# [5] = biological target: T3, 5-hydroxytryptamine receptor 7 (Homo sapiens, UniProt P34969); test: biochemical; type: cell-based, CHO
# T3 sequence (P34969 whole entry): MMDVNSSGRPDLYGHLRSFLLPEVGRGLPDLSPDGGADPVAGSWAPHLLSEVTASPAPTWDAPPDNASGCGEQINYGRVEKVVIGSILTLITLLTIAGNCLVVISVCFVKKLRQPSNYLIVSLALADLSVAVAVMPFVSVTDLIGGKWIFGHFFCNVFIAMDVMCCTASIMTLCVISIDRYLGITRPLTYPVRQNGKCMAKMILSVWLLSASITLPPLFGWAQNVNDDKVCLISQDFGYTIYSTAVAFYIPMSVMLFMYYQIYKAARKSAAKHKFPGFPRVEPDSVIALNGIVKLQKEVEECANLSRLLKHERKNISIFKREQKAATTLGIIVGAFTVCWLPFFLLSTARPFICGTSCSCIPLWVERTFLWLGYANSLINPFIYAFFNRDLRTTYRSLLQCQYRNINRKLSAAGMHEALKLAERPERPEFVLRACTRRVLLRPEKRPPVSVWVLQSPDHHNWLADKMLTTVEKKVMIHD
# D(2) dopamine receptor [6] = biological target: T4, D(2) dopamine receptor (Homo sapiens, UniProt P14416); test: Displacement of [3H]methylspiperonee from recombinant human D2 receptor expressed in HEK293 cells cell membranes after 60 mins by liquid scintillation counting method
# T4 sequence (P14416 whole entry): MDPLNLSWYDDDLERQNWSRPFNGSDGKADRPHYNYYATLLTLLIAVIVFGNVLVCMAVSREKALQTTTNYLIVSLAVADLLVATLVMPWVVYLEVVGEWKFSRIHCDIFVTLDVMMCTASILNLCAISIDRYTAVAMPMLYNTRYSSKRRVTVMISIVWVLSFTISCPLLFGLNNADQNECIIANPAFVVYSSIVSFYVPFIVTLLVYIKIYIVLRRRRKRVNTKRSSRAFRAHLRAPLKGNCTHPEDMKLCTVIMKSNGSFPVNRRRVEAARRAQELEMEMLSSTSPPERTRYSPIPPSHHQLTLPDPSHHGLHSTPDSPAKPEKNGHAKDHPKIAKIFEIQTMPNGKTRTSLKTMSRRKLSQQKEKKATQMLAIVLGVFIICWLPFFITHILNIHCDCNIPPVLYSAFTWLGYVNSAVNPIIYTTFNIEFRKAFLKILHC
# [7] = biological target: T5, Alpha-1A adrenergic receptor (Homo sapiens, UniProt P35348); test: Displacement of [3H]prazosin from recombinant human alpha1 adrenoceptor expressed in CHO cell membranes after 30 mins by liquid scintillation counting method
# T5 sequence (P35348 whole entry): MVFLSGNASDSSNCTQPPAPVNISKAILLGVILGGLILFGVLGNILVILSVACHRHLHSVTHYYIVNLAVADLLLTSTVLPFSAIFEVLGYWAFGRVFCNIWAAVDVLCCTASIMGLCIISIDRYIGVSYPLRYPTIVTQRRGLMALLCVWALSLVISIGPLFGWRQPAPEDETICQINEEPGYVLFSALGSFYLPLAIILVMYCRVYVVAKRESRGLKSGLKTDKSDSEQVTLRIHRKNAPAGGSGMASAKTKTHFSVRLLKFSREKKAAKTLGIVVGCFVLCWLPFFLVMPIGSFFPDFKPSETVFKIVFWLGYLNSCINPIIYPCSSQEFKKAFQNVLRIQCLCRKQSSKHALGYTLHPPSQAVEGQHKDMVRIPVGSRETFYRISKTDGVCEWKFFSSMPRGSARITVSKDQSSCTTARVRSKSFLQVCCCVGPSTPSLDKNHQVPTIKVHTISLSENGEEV
# [8] = biological target: T6, 5-hydroxytryptamine receptor 1A (Homo sapiens) (UniProt P08908); test: Agonist activity at human 5-HT1A receptor expressed in CHO-K1 cells co-expressing Galpha16 assessed as increase in calcium mobilization measured for 30 secs by aequorin-derived luminescence assay relative to serotonin; type: functional, cell-based
# T6 sequence (whole entry): T2 sequence (P08908 whole entry)
# [9] = biological target: T6, 5-hydroxytryptamine receptor 1A (Homo sapiens); test: Antagonist activity at human 5-HT1A receptor expressed in CHO-K1 cells co-expressing Galpha16 assessed as decrease in serotonin-induced calcium mobilization preincubated for 25 mins followed by serotonin challenge measured for 30 secs by aequorin-derived luminescence assay relative to control; type: functional, cell-based
# [10] = biological target: T6, 5-hydroxytryptamine receptor 1A (Homo sapiens); test: (§1) Antagonist activity at human 5-HT1A receptor expressed in CHO-K1 cells co-expressing Galpha16 assessed as decrease in serotonin calcium mobilization preincubated for 25 mins followed by serotonin challenge measured for 30 secs by aequorin-derived luminescence assay; type: functional, cell-based
# [11] = biological target: T2, 5-hydroxytryptamine receptor 1A; test: as §1; type: functional, cell-based
# [12] = biological target: T1, 5-hydroxytryptamine receptor 2A; test: Antagonist activity at human 5-HT2A receptor expressed in CHO-K1 cells co-expressing Galpha16 assessed as decrease in serotonin calcium mobilization preincubated for 30 mins followed by serotonin challenge measured for 30 secs by aequorin-derived luminescence assay; type: functional, cell-based
# [13] = biological target: T3, 5-hydroxytryptamine receptor 7; test: Agonist activity at human 5-HT7 receptor expressed in CHO-K1 cells assessed as increase in serotonin-induced cAMP level after 1 hr by TR-FRET assay relative to serotonin; type: functional, cell-based
# [14] = biological target: T3, 5-hydroxytryptamine receptor 7; test: Antagonist activity at human 5-HT7 receptor expressed in CHO-K1 cells assessed as decrease in serotonin-induced cAMP level after 1 hr by TR-FRET assay relative to control; type: functional, cell-based
# [15] = biological target: T3, 5-hydroxytryptamine receptor 7; test: Antagonist activity at human 5-HT7 receptor expressed in CHO-K1 cells assessed as decrease in serotonin-induced cAMP level after 1 hr by TR-FRET assay; type: functional, cell-based
# D(2) dopamine receptor [16] = biological target: T4, D(2) dopamine receptor; test: Agonist activity at human D2 receptor expressed in CHO-K1 cells co-expressing Galphaqi5 assessed as increase apomorphine-induced calcium mobilization measured for 30 secs by aequorin-derived luminescence assay relative to apomorphine; type: functional, cell-based
# D(2) dopamine receptor [17] = biological target: T4, D(2) dopamine receptor; test: Agonist activity at human D2 receptor expressed in CHO-K1 cells co-expressing Galphaqi5 assessed as increase in calcium mobilization measured for 30 secs by aequorin-derived luminescence assay; type: functional, cell-based
# Mus musculus [18] = test: Antidepressant-like activity in Albino Swiss CD-1 mouse assessed as immobility time at 5 mg/kg, ip administered 30 mins prior to test measured for last 4 mins of 6 mins observation by forced swim test (reference value: 153.9 to 201.9 secs); type: functional
# Mus musculus [19] = test: Antidepressant-like activity in Albino Swiss CD-1 mouse assessed as immobility time at 10 mg/kg, ip administered 30 mins prior to test measured for last 4 mins of 6 mins observation by forced swim test (reference value: 153.9 to 201.9 secs); type: functional
# Mus musculus [20] = test: Antidepressant-like activity in Albino Swiss CD-1 mouse assessed as immobility time at 20 mg/kg, ip administered 30 mins prior to test measured for last 4 mins of 6 mins observation by forced swim test (reference value: 153.9 to 201.9 secs); type: functional
# Mus musculus [21] = test: Anxiolytic-like activity in Albino Swiss CD-1 mouse assessed as increase in number of punished crossings at 5 to 10 mg/kg, ip administered for 30 mins prior to test measured for 1 min by four-plate test; type: functional, organism-based
# Outline: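 Four-plate test in mice, i.p., 30 min before test; vehicle 0.9% NaCl; doses 1.25–10 mg/kg; number of punished crossings counted; mean ± SEM, n = 8–10 mice per group; ANOVA F statistics.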
# Mus musculus [22] = test: Toxicity in Albino Swiss CD-1 mouse assessed as effect on locomotory activity at 5 to 10 mg/kg, ip administered for 30 mins prior to test measured for 1 min; type: organism-based; conditions: in vivo
# Outline: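 Mice dosed i.p. 30 min before test; vehicle groups received 0.9% NaCl. Spontaneous locomotion scored as number of crossings during a 1-min session. Each dose compared with its own vehicle group by Student t-test; mean ± SEM, n = 8–10 mice per group.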
smiles,measurement,setting,value
CC(N)Cc1c[nH]c2ccc(O)cc12 (stereo not drawn),EC50,[1],2 nM
Cc1cc(OCCCN2CCN(c3ccccc3)CC2)ccc1Cl.Cl.Cl,Ki,[2],20 nM
same,Ki,[3],76 nM
same,Ki,[4],> 5000 nM
same,Ki,[5],90 nM
same,Ki,D(2) dopamine receptor [6],299 nM
same,Ki,[7],93 nM
same,Emax,[8],11%
same,Emax,[9],6%
same,Kb,[10],71.5 nM
same,IC50,[11],291 nM
same,IC50,[12],85800 nM
same,Emax,[13],11%
same,Emax,[14],15%
same,IC50,[15],5790 nM
same,Kb,[15],2460 nM
same,Emax,D(2) dopamine receptor [16],48%
same,EC50,D(2) dopamine receptor [17],757 nM
same,Time,Mus musculus [18],189.1 s
same,Time,Mus musculus [19],188.9 s
same,Time,Mus musculus [20],172.1 s
same,Activity,Mus musculus [21],inactive
same,Activity,Mus musculus [22],Non-Toxic
